{"data": "Published values of several laboratories", "organism": "Enterococcus faecalis", "observed": "microbial growth", "note": "Lines come from different studies, so protocols differ."}
{"SMILES": "O=C(O)c1cn(C2CC2)c2cc(N3CCNCC3)c(F)cc2c1=O", "method": "broth dilution", "strain": "ATCC14506", "time": "18 h", "MIC": "< 5 µg/mL"}
{"SMILES": "Cc1ccc2nc(-c3c4ccccc4cc4ccccc34)[nH]c2c1", "method": "broth dilution", "strain": "ATCC29212", "MIC": "64 µg/mL"}
{"SMILES": "Cc1cc(=O)[nH]n1C(=O)c1ccc(-n2c(C)ccc2C)cc1", "method": "broth dilution", "strain": "ATCC14506", "time": "18 h", "MIC": "125 µg/mL"}
{"SMILES": "COc1cccc(-c2nc3ccccc3n2Cc2ccccc2)c1", "method": "broth dilution", "strain": "ATCC29212", "MIC": "64 µg/mL"}
{"SMILES": "C/C=C(\\C)c1cc(O)c(C)c(OC(=O)c2c(C)cc(O)c(Cl)c2O)c1", "method": "broth dilution", "strain": "ATCC29212", "MIC": "8 µg/mL"}
{"SMILES": "Cc1ccc2nc(-c3ccc(F)cc3)[nH]c2c1", "method": "broth dilution", "strain": "ATCC29212", "MIC": "64 µg/mL"}
{"SMILES": "CCn1cc(C(=O)O)c(=O)c2cc(F)c(N3CCNCC3)cc21", "method": "broth dilution", "strain": "NCTC12697", "MIC": "4 µM"}
{"SMILES": "CC(C)Oc1c(NC(=O)c2ccc(NC(=O)[C@H](CC(N)=O)NC(=O)c3ccc(NC(=O)c4ccc(C#N)s4)cc3)cc2)ccc(C(=O)Nc2ccc(C(=O)O)cc2)c1O", "strain": "ATCC29212", "MIC": "0.25 µg/mL"}
{"SMILES": "Cc1ccc(C)n1-c1ccc(-c2nnco2)cc1", "method": "broth dilution", "strain": "ATCC14506", "time": "18 h", "MIC": "2 µg/mL"}
{"SMILES": "CN[C@H](CC(C)C)C(=O)N[C@H]1C(=O)N[C@@H](CC(N)=O)C(=O)N[C@H]2C(=O)N[C@H]3C(=O)N[C@H](C(=O)N[C@H](C(=O)O)c4cc(O)cc(O)c4-c4cc3ccc4O)[C@H](O)c3ccc(c(Cl)c3)Oc3cc2cc(c3O[C@@H]2O[C@H](CO)[C@@H](O)[C@H](O)[C@H]2O[C@H]2C[C@](C)(N)[C@H](O)[C@H](C)O2)Oc2ccc(cc2Cl)[C@H]1O", "method": "broth dilution", "strain": "ATCC29212", "MIC": "2 µg/mL"}
{"SMILES": "CC1(C)S[C@@H]2[C@H](NC(=O)[C@H](N)c3ccccc3)C(=O)N2[C@H]1C(=O)O", "method": "broth dilution", "strain": "ATCC29212", "MIC": "2 µg/mL"}
{"SMILES": "Cc1ccc(C)n1-c1ccc(C(=O)NNC=O)cc1", "method": "broth dilution", "strain": "ATCC14506", "time": "18 h", "MIC": "31.2 µg/mL"}
{"SMILES": "Cc1ccc2nc(-c3ccco3)n(Cc3ccccc3)c2c1", "method": "broth dilution", "strain": "ATCC29212", "MIC": "128 µg/mL"}
{"SMILES": "Cc1ccc(C)n1-c1ccc(-c2n[nH]c(=S)[nH]2)cc1", "method": "broth dilution", "strain": "ATCC14506", "time": "18 h", "MIC": "4 µg/mL"}
{"SMILES": "C=CCn1c(-c2ccc(OC)c(OC)c2)nc2ccccc21", "method": "broth dilution", "strain": "ATCC29212", "MIC": "64 µg/mL"}
{"SMILES": "O=C(Nc1ccc2c(c1)OC(F)(F)O2)Nc1ccc(Cl)c(C(F)(F)F)c1", "MIC": "3 µM"}
{"SMILES": "Cc1ccc(C)n1-c1ccc(-c2nnc(-c3ccc(N(C)C)cc3)[nH]2)cc1", "method": "broth dilution", "strain": "ATCC14506", "time": "18 h", "MIC": "31.2 µg/mL"}
{"SMILES": "COc1ccc(-c2nc3ccc(C)cc3[nH]2)cc1OC", "method": "broth dilution", "strain": "ATCC29212", "MIC": "128 µg/mL"}
{"SMILES": "C/C=C(\\C)c1cc(OC(=O)c2c(C)c(Cl)c(O)c(Cl)c2O)c(C)c(O)c1C(=O)O", "method": "broth dilution", "strain": "ATCC29212", "MIC": "> 64 µg/mL"}
{"SMILES": "CC(C)Oc1c(NC(=O)c2ccc(NC(=O)[C@H](CC(N)=O)NC(=O)c3ccc(NC(=O)c4ccc(C#N)cn4)cc3)cc2)ccc(C(=O)Nc2ccc(C(=O)O)cc2)c1O", "strain": "ATCC29212", "MIC": "0.125 µg/mL"}
